The values that follow come from ChEMBL document CHEMBL2375221, “Preparation and antimalarial activity of semisynthetic lycorenine derivatives” (Eur J Med Chem, 2013).

Broadly, the IC50 is the concentration that gives 50% inhibition.

The assay concerns Plasmodium falciparum. Briefly: Antimalarial activity against chloroquine-sensitive Plasmodium falciparum F-32 Tanzania infected in blood assessed as decrease in parasitaemia after 48 hrs. The assay is classed as functional, organism-based. An outline of the steps:
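P. falciparum F-32 Tanzania (chloroquine-sensitive) grown in glucose-enriched RPMI 1640 with 10% human serum at 37 °C. After 24 h at 37 °C, the medium was replaced with fresh medium containing compound in DMSO at three concentrations (0.1, 1, 10). Incubation continued 48 h. On day three, a blood smear from each well was used to score parasitaemia versus control. IC50 was read graphically against concentration.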
For `CN1CCC2=C[C@H](O)[C@H]3OC(=O)c4cc5c(cc4[C@@]3(O)[C@@H]21)OCO5`, the IC50 is 60.4 µM. The same measure for `CN1CCC2=C[C@H](O)[C@H]3NC(=O)c4cc5c(cc4[C@H]3[C@@H]21)OCO5`: 18.8 µM; for `CC(=O)O[C@H]1C=C2CCN(C)[C@H]2[C@@H]2c3cc4c(cc3C(=O)O[C@@H]21)OCO4`: 58.8 µM.

`CN1CCC2=C[C@H](OC(=O)c3cccnc3)[C@H]3OC(=O)c4cc5c(cc4[C@H]3[C@@H]21)OCO5`: the IC50 amounted to 49.8 µM. For `CN1CCC2=C[C@H](OC(=O)c3ccc(Br)cc3)[C@H]3OC(=O)c4cc5c(cc4[C@H]3[C@@H]21)OCO5` the value was 42.2 µM; for `CC(C)C(=O)O[C@H]1C=C2CCN(C)[C@H]2[C@@H]2c3cc4c(cc3C(=O)O[C@@H]21)OCO4`, 57.1 µM; for `COC(=O)c1cc(C(=O)OC)cc(C(=O)O[C@H]2C=C3CCN(C)[C@H]3[C@@H]3c4cc5c(cc4C(=O)O[C@@H]32)OCO5)c1`, 7.4 µM. For `C=CCCC(=O)O[C@H]1C=C2CCN(C)[C@H]2[C@@H]2c3cc4c(cc3C(=O)O[C@@H]21)OCO4` the value was 55.4 µM.

Regarding `CN1CC=C2C=C[C@H]3OC(=O)c4cc5c(cc4[C@H]3[C@@H]21)OCO5`, the IC50 came out at 94.1 µM.

For `CN1CC[C@]2(Cl)C=C[C@H]3OC(=O)c4cc5c(cc4[C@H]3[C@H]12)OCO5`, the IC50 came out at 84 µM. For `CCOC(=O)O[C@H]1C=C2CCN(C)[C@H]2[C@@H]2c3cc4c(cc3C(=O)O[C@@H]21)OCO4` the value was 61.8 µM. The same measure for `C=Cc1ccc(C(=O)O[C@H]2C=C3CCN(C)[C@H]3[C@@H]3c4cc5c(cc4C(=O)O[C@@H]32)OCO5)cc1`: 49.4 µM; for `CN1CCC2=C[C@H](O)[C@H]3OC(=O)c4cc(O)c(O)cc4[C@H]3[C@@H]21`: 9.9 µM; for `COc1cc2c(cc1OC)[C@@H]1[C@H](OC2=O)[C@@H](O)C=C2CCN(C)[C@H]21`: 84.5 µM. As for `C[N+]1([O-])CCC2=C[C@H](O)[C@H]3OC(=O)c4cc5c(cc4[C@H]3[C@@H]21)OCO5` (stereo partly drawn), the IC50 turned out to be 87.6 µM. Consider `C[N+]1=CCC2=C[C@H](O)[C@H]3OC(=O)c4cc5c(cc4[C@H]3[C@@H]21)OCO5`, for which the IC50 is above 100 µM. The same measure for `COC(=O)c1cc2c(cc1-c1cc(OC(C)=O)cc3c1N(C)CC3)OCO2`: 70.4 µM; for `CN1CC[C@@H]2C[C@H](O)[C@H]3OC(=O)c4cc5c(cc4[C@H]3[C@@H]21)OCO5`: 78.8 µM. For the molecule `CN1CC[C@]2(Br)C[C@H](O)[C@H]3OC(=O)c4cc5c(cc4[C@H]3[C@H]12)OCO5`, the IC50 amounted to 58.7 µM. With `CN1CC[C@]2(O)[C@H](Br)[C@H](O)[C@H]3OC(=O)c4cc5c(cc4[C@H]3[C@H]12)OCO5`, the IC50 turned out to be 58.3 µM. The same measure for `CN1CC[C@@]2(O)[C@@H]1[C@@H]1c3cc4c(cc3C(=O)O[C@@H]1[C@@H](O)[C@@H]2O)OCO4`: 68.7 µM; for `C=Cc1cccc(-c2cc3c(cc2C(=O)O)OCO3)c1N(C)C`: 67.5 µM.

Turning to `C=Cc1cccc(-c2cc3c(cc2C(=O)O)OCO3)c1N(C)CC`, the IC50 came out at 86.1 µM. As to `C=Cc1cccc(-c2cc3c(cc2C(=O)O)OCO3)c1N(C)CCCC`, the IC50 is above 100 µM. The same measure for `C=Cc1cccc(-c2cc3c(cc2C(=O)O)OCO3)c1N(C)CCCCCCCCCCC`: above 100 µM. The same measure for `C=Cc1cccc(-c2cc3c(cc2C(=O)OC)OCO3)c1N(C)C`: 67.6 µM; for `C=Cc1cccc(-c2cc3c(cc2C(=O)OC)OCO3)c1N(C)CCCC`: 76.2 µM. The same measure for `CN1CCC2=C[C@H](OC(=O)c3cccc(C(=O)O[C@H]4C=C5CCN(C)[C@H]5[C@@H]5c6cc7c(cc6C(=O)O[C@@H]54)OCO7)c3)[C@H]3OC(=O)c4cc5c(cc4[C@H]3[C@@H]21)OCO5`: 1.3 µM; for `CN1CCC2=C[C@H](OC(=O)c3cccc(C(=O)O[C@H]4C=C5CCN(C)[C@H]5[C@@H]5c6cc7c(cc6C(=O)O[C@@H]54)OCO7)n3)[C@H]3OC(=O)c4cc5c(cc4[C@H]3[C@@H]21)OCO5`: 3.9 µM; for `CN1CCC2=C[C@H](OC(=O)c3ccc(C(=O)O[C@H]4C=C5CCN(C)[C@H]5[C@@H]5c6cc7c(cc6C(=O)O[C@@H]54)OCO7)cc3)[C@H]3OC(=O)c4cc5c(cc4[C@H]3[C@@H]21)OCO5`: 1.3 µM.

On to `CN1CCC2=C[C@H](OC(=O)CCCCC(=O)O[C@H]3C=C4CCN(C)[C@H]4[C@@H]4c5cc6c(cc5C(=O)O[C@@H]43)OCO6)[C@H]3OC(=O)c4cc5c(cc4[C@H]3[C@@H]21)OCO5`, for which the IC50 was 4 µM. In the case of `CN1CCC2=C[C@H](O)[C@H]3OC(=O)c4cc5c(cc4[C@H]3[C@@H]21)OCO5`, the IC50 came to 12.7 µM. With `CN1CCC2=CC(=O)[C@H]3OC(=O)c4cc5c(cc4[C@H]3[C@@H]21)OCO5` [2-OXOHIPPEASTRINE], the IC50 turned out to be 79.8 µM.
